# Laboratory results from ChEMBL document CHEMBL3867452, “Acylphloroglucinolated Catechin and Phenylethyl Isocoumarin Derivatives from Agrimonia pilosa” (J Nat Prod, 2016).
# Key:
# BV-2 = experiment: Inhibition of LPS-induced NO production in mouse BV2 cells preincubated for 1 hr followed by LPS addition measured after 24 hrs by Griess assay; type: functional, cell-based
# In short: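 BV2 cells seeded at 4 × 10^4 cells/well. Compounds were dissolved in DMSO, final DMSO under 0.1%. Pretreatment lasted 1 h, then LPS 500 ng/mL was added and cells incubated 24 h. Nitrite in the medium was measured by Griess assay. IC50 given as mean ± SD of three experiments; ω-nitro-L-arginine methyl ester served as positive control.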
# Mus musculus = species: Mus musculus; experiment: Cytotoxicity against mouse BV2 cells assessed as reduction in cell viability after 24 hrs by MTT assay; type: toxicity, cell-based; conditions: bv-2, 24 h
# In short: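 BV2 microglia kept in DMEM with 10% FBS, penicillin 100 IU/mL and streptomycin, at 37.8 °C under 5% CO2. Cells were incubated 24 h in 96-well plates. Medium was then replaced with MTT 0.2 mg/mL for 3 h at 37.8 °C, and formazan was dissolved in DMSO. Absorbance read at 540 nm; viability given as percent of control.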
Compound,IC50 (BV-2) [µM],Activity (Mus musculus)
COC(=O)[C@@H](N)CCCNC(=N)N[N+](=O)[O-] [L-NAME],24.7,–
CCC(C)C(=O)c1c(O)c(Cc2c(O)cc(O)c3c2O[C@H](c2ccc(O)c(O)c2)[C@@H](O)C3)c(O)c(C)c1OC (stereo partly specified),60.4,Non-Toxic
COc1c(C)c(O)c(Cc2c(O)cc(O)c3c2O[C@H](c2ccc(O)c(O)c2)[C@@H](O)[C@@H]3c2c(O)cc(O)c3c2O[C@H](c2ccc(O)c(O)c2)[C@H](O)C3)c(O)c1C(=O)C(C)C,38.1,Non-Toxic
COc1c(C)c(O)c(Cc2c(O)cc(O)c3c2O[C@H](c2ccc(O)c(O)c2)[C@@H](O)C3)c(O)c1C(=O)C(C)C,54.6,Non-Toxic
CCCC(=O)c1c(O)c(Cc2c(O)cc(O)c3c2O[C@H](c2ccc(O)c(O)c2)[C@@H](O)C3)c(O)c(C)c1OC,38.1 to 43.6,Non-Toxic
CCCC(=O)c1c(O)c(Cc2c(O)cc(O)c3c2O[C@H](c2ccc(O)c(O)c2)[C@@H](O)[C@@H]3c2c(O)cc(O)c3c2O[C@H](c2ccc(O)c(O)c2)[C@H](O)C3)c(O)c(C)c1OC,43.6 to 52.4,Non-Toxic
